ChEMBL document CHEMBL1149653, “Hydroxyethylene isosteres of selective neuronal nitric oxide synthase inhibitors” (Bioorg Med Chem, 2007)

What was measured:
[1] = Selectivity for nNOS over iNOS
[2] = Selectivity for nNOS over eNOS
[3] = molecular target: T1, Nitric oxide synthase, inducible (Mus musculus, UniProt P29477); experiment: Inhibition of recombinant mouse macrophage iNOS expressed in Escherichia coli
T1 sequence (P29477 whole entry): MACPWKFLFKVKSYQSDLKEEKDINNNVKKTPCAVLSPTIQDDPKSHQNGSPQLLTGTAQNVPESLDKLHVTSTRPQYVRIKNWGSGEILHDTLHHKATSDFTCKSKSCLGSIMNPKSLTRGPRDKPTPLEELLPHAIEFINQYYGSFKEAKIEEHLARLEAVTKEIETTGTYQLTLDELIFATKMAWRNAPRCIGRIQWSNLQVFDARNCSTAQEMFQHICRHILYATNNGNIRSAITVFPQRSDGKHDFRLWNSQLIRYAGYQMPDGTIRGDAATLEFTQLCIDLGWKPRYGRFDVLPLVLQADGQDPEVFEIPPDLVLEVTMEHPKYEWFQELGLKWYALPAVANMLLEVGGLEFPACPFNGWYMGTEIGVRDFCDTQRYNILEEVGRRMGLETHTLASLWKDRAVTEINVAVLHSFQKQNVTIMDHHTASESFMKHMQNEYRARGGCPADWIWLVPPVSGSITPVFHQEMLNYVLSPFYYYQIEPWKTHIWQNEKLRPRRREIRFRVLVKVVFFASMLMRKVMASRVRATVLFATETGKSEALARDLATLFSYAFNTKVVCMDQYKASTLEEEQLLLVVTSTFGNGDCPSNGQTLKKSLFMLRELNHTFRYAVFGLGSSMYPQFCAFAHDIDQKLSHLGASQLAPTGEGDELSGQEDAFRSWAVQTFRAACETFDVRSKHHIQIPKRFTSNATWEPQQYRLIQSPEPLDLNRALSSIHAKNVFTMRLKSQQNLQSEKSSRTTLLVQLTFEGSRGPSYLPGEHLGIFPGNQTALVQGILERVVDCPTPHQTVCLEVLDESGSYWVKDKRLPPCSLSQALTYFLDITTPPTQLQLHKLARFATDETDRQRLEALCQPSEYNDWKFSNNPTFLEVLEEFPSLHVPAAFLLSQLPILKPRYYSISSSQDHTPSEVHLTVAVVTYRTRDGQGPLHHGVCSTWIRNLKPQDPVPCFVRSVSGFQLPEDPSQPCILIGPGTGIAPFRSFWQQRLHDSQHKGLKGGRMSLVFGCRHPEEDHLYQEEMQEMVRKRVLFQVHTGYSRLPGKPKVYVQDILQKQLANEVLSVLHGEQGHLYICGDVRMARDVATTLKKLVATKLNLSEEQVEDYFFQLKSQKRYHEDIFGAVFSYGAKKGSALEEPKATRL
Outline: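 Enzyme purified from E. coli, added to start the reaction. Conditions: 30 °C, 100 mM Hepes pH 7.4, 10 µM L-arginine, 100 µM DTT, 100 µM NADPH, 6.5 µM H4B, […], no added Ca2+ or calmodulin. NO capture was read as the A400 rise over 1 min.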

Nitric oxide synthase 1 = Nitric oxide synthase 1 (Rattus norvegicus, UniProt P29476); experiment: Inhibition of recombinant rat brain nNOS expressed in Escherichia coli
Nitric oxide synthase 1, sequence (P29476 whole entry): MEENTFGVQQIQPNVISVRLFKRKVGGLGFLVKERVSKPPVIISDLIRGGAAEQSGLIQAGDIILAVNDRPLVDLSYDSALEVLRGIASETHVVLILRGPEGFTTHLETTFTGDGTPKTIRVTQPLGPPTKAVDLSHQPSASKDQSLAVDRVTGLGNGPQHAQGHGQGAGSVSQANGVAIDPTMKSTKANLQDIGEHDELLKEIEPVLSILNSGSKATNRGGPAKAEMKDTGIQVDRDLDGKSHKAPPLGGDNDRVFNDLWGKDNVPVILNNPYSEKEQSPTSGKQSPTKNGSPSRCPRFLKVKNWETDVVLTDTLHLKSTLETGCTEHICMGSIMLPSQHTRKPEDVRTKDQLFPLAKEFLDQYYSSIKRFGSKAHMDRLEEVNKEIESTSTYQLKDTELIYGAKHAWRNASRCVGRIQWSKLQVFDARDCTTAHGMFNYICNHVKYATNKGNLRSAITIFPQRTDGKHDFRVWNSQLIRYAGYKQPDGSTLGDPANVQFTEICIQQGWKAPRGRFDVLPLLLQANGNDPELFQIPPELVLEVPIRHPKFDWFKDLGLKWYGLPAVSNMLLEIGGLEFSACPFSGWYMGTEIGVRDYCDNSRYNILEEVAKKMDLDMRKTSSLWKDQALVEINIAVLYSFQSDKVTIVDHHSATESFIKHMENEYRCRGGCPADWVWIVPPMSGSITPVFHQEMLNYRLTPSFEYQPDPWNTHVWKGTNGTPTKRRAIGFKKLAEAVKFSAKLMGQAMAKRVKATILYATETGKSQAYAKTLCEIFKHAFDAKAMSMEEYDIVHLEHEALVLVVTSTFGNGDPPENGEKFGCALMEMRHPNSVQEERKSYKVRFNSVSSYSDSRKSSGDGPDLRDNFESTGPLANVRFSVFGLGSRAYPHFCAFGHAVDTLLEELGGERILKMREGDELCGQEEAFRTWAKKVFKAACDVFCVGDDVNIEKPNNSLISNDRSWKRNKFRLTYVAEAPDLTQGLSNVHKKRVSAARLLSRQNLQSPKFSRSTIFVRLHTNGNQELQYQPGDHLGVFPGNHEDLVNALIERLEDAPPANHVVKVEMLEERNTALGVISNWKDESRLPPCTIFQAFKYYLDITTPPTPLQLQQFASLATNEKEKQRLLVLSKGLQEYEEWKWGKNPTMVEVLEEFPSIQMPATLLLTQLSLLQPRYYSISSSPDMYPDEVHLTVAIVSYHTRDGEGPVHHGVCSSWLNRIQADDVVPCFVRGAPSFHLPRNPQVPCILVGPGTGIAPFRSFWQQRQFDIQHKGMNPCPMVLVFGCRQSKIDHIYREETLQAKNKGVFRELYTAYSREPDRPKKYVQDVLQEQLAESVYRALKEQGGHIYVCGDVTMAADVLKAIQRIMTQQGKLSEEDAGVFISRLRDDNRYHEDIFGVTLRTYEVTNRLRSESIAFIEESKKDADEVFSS

Nitric oxide synthase 3 = molecular target: T2, Nitric oxide synthase 3 (Bos taurus, UniProt P29473); experiment: Inhibition of recombinant bovine eNOS expressed in Escherichia coli
T2 sequence (P29473 whole entry): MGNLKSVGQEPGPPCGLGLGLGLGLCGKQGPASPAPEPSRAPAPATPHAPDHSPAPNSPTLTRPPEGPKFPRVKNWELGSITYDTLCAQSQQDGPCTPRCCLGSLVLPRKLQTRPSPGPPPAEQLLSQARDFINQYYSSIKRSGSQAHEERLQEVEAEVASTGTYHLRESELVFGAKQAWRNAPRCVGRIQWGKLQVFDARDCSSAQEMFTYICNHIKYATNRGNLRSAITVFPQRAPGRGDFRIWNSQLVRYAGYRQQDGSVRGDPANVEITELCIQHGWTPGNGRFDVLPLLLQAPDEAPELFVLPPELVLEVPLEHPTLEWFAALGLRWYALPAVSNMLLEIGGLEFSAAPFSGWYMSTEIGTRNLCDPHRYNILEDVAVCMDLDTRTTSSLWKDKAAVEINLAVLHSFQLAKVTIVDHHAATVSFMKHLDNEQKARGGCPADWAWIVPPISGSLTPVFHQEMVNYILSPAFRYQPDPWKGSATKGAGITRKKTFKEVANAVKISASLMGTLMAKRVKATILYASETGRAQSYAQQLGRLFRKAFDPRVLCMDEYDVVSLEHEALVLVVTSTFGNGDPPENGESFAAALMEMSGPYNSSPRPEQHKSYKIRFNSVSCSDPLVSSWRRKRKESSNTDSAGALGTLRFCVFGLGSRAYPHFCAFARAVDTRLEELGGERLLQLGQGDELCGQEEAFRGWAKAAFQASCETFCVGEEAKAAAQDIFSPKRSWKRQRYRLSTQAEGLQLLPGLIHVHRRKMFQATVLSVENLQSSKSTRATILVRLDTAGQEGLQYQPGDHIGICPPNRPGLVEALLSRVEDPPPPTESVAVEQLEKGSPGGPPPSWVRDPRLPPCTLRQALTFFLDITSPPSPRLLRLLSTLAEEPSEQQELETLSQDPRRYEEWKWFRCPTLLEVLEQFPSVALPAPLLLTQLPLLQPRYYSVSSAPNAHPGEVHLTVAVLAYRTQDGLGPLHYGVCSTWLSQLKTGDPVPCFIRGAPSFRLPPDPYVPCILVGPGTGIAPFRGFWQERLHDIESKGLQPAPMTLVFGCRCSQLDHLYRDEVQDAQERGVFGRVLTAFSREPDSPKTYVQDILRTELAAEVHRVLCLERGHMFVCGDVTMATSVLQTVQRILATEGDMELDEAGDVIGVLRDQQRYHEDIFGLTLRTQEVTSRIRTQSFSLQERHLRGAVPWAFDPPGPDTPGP

Compound	Ratio IC50 [1]	Ratio IC50 [2]	IC50 [3] [µM]	IC50 (Nitric oxide synthase 1) [µM]	IC50 (Nitric oxide synthase 3) [µM]	Ki (Nitric oxide synthase 1) [µM]
N=C(NCCC[C@H](N)C[C@H](O)CCO)N[N+](=O)[O-]	7.7	9.9				
N=C(NCCC[C@H](N)C[C@@H](O)CCCN)N[N+](=O)[O-]	15	59				
NC(=NCCC[C@H](N)C[C@@H](O)CCCO)N[N+](=O)[O-]			524	255	2580	
NC(=NCCC[C@H](N)C[C@H](O)CCO)N[N+](=O)[O-]			1290	168	1660	
N=C(NCCC[C@H](N)C[C@@H](O)CCO)N[N+](=O)[O-]	3.1	10.2				
N=C(NCCC[C@H](N)C[C@@H](O)CCN)N[N+](=O)[O-]	107	475	257	2.4	1140	0.29
N=C(NCCC[C@H](N)C[C@@H](O)CCCO)N[N+](=O)[O-]	2.1	10.1				
N=C(NCCC[C@H](N)C[C@H](O)CCCN)N[N+](=O)[O-]	33	225	313	6.8	1530	0.83
N=C(NCCC[C@H](N)C[C@H](O)CCCO)N[N+](=O)[O-]	0.54	1.8	266	490	879	
N=C(NCCC[C@H](N)C[C@H](O)CCN)N[N+](=O)[O-]	18	143				
NCCC[C@H](O)C[C@@H](N)CCCN=C(N)N[N+](=O)[O-]			361	23.5	1390	2.8
NC(=NCCC[C@H](N)C[C@@H](O)CCO)N[N+](=O)[O-]			331	106	1090	
NCC[C@@H](O)C[C@@H](N)CCCN=C(N)N[N+](=O)[O-]			167	9.4	1340	1.1
